Assays:
Set-up in all cases: dose 5 mg/kg, dosed compound name [14C]CS-1036, route oral
Conditions in all cases: in vivo
Cerebrum [1] = assay: Drug uptake in albino F344/DuCrlCrlj rat cerebrum at 5 mg/kg, po after 8 hrs by liquid scintillation counting; format: ADME, organism-based
How it was run: (§1)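 Single oral [14C]CS-1036 at 5 mg/kg was given to male rats (159–167 g; n = 3). Cerebrum was collected after aortic bleeding at 1, 4, 8, 24, 72, 168 or 336 h, weighed, and homogenized in 2 volumes of saline. A 0.5 ml aliquot was solubilized in Soluene-350 and counted by LSC with external-standard correction. Results are in ng equivalent/g tissue from specific activity and sample weight.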

Plasma [2] = assay: Drug uptake in albino F344/DuCrlCrlj rat plasma assessed as ng equivalent of CS-1036 at 5 mg/kg, po after 1 hr by liquid scintillation counting; format: ADME, organism-based
[3] = Drug uptake in albino F344/DuCrlCrlj rat thyroid gland assessed as ng equivalent of CS-1036 at 5 mg/kg, po after 4 hrs by liquid scintillation counting; format: ADME, organism-based
[4] = Drug uptake in albino F344/DuCrlCrlj rat fat assessed as ng equivalent of CS-1036 at 5 mg/kg, po after 168 hrs by liquid scintillation counting; format: ADME, organism-based, Adipose tissue
How it was run: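 Male F344/DuCrlCrlj rats (bought at 7 weeks, acclimatized 5–6 days; 159–167 g; n = 3 per time point) received a single oral dose of [14C]CS-1036 at 5 mg/kg. White adipose tissue was collected after abdominal aortic bleeding at 1, 4, 8, 24, 72, 168 or 336 h. Samples were counted by LSC with external-standard efficiency correction. Results were converted to ng equivalents per g from specific activity and sample weight.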

[5] = Drug uptake in albino F344/DuCrlCrlj rat thyroid gland at 5 mg/kg, po after 72 hrs by liquid scintillation counting; format: ADME, organism-based
Plasma [6] = assay: Drug uptake in albino F344/DuCrlCrlj rat plasma at 5 mg/kg, po after 1 hr by liquid scintillation counting; format: ADME, organism-based
Thymus = assay: Drug uptake in albino F344/DuCrlCrlj rat thymus assessed as ng equivalent of CS-1036 at 5 mg/kg, po after 336 hrs by liquid scintillation counting; format: ADME, organism-based
Pancreas = assay: Drug uptake in albino F344/DuCrlCrlj rat pancreas assessed as ng equivalent of CS-1036 at 5 mg/kg, po after 336 hrs by liquid scintillation counting; format: ADME, organism-based
Stomach = assay: Drug uptake in albino F344/DuCrlCrlj rat stomach assessed as ng equivalent of CS-1036 at 5 mg/kg, po after 8 hrs by liquid scintillation counting; format: ADME, organism-based
Cerebellum = assay: Drug uptake in albino F344/DuCrlCrlj rat cerebellum assessed as ng equivalent of CS-1036 at 5 mg/kg, po after 24 hrs by liquid scintillation counting; format: ADME, organism-based
[7] = Drug uptake in albino F344/DuCrlCrlj rat pituitary gland assessed as ng equivalent of CS-1036 at 5 mg/kg, po after 24 hrs by liquid scintillation counting; format: ADME, organism-based
Cerebrum [8] = assay: Drug uptake in albino F344/DuCrlCrlj rat cerebrum at 5 mg/kg, po after 4 hrs by liquid scintillation counting; format: ADME, organism-based; how it was run: as §1
Harderian gland = assay: Drug uptake in albino F344/DuCrlCrlj rat harderian gland at 5 mg/kg, po after 336 hrs by liquid scintillation counting; format: ADME, organism-based
Adrenal gland = assay: Drug uptake in albino F344/DuCrlCrlj rat adrenal gland assessed as ng equivalent of CS-1036 at 5 mg/kg, po after 24 hrs by liquid scintillation counting; format: ADME, organism-based

Radiolabel recovery (Cerebrum [1]): 9.08 ngequiv/g
Radiolabel recovery (Plasma [2]): 12.7 ngequiv/ml
Radiolabel recovery [3]: 21.4 ngequiv/g
Radiolabel recovery [4]: 64 ngequiv/g
Radiolabel recovery [5]: 99.1 ngequiv/g
Radiolabel recovery (Plasma [6]): 90.6 ngequiv/ml
Radiolabel recovery (Thymus): 1.96 ngequiv/g
Radiolabel recovery (Pancreas): 11.2 ngequiv/g
Radiolabel recovery (Stomach): 59 ngequiv/g
Radiolabel recovery (Cerebellum): 2.3 ngequiv/g
Radiolabel recovery [7]: 33.1 ngequiv/g
Radiolabel recovery (Cerebrum [8]): 12.2 ngequiv/g
Radiolabel recovery (Harderian gland): 5.08 ngequiv/g
Radiolabel recovery (Adrenal gland): 20.2 ngequiv/g
Compound: C[C@H]1O[C@@H](O[C@H]2[C@H](O)[C@@H](O)[C@@H](O[14C@H]3[14C@H](O)[14CH2]N[14C@@H]3[14CH2]O)O[C@@H]2CO)[C@H](O)[C@@H](O)[C@@H]1O
